Data published in ChEMBL document CHEMBL2057142, “Discovery and optimization of novel fatty acid transport protein 1 (FATP1) inhibitors” (Bioorg Med Chem Lett, 2012).

Tests used:
[1] = target: Long-chain fatty acid transport protein 1 (Homo sapiens, UniProt Q6PCB7); assay: Inhibition of human recombinant FATP1 acyl-coA synthetase activity using [14C]oleic acid as substrate
[2] = target: Long-chain fatty acid transport protein 1 (Mus musculus, UniProt Q60714); assay: Inhibition of mouse recombinant FATP1 acyl-coA synthetase activity using [14C]oleic acid as substrate
[3] = Metabolic stability in rat blood assessed as compound remaining after 2 hrs; format: ADME, tissue-based; details: read-out: Stability
Outline: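 Test compound incubated with rat blood for 2 h; parent compound remaining (%) measured.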

[4] = system: Rattus norvegicus; assay: (§1) Half life in rat at 1 mg/kg, iv; format: ADME, organism-based; parameters: dose 1 mg/kg, route intravenous; details: in vivo, BLD = below limit of detection
Outline: (§2)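 Intravenous dosing to rats at 1 mg/kg in DMA/PG/(20% HPβCD in saline) 10:10:80; plasma pharmacokinetic parameters averaged from two rats.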

[5] = Volume of distribution in rat at 1 mg/kg, iv; format: ADME, organism-based; parameters: dose 1 mg/kg, route intravenous; details: in vivo; outline: as §2
[6] = system: Rattus norvegicus; assay: (§3) Tmax in rat at 10 mg/kg, po; format: ADME, organism-based; parameters: dose 10 mg/kg, route oral; details: in vivo, BLD = below limit of detection
Outline: (§4)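 Rats dosed orally at 10 mg/kg in DMA/PG/(20% HPβCD in saline) 10:10:80; plasma levels measured, values averaged from two rats.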

[7] = system: Blood; assay: Drug metabolism in rat blood assessed as 1-(2-((4-ethyl-5-((phenylamino)methyl)-4H-1,2,4-triazol-3-ylthio)methyl)benzo[d]oxazol-5-yl)propan-1-ol formation; format: ADME, tissue-based
[8] = system: Rattus norvegicus; assay: (§5) Cmax in rat at 10 mg/kg, po; format: ADME, organism-based; parameters: dose 10 mg/kg, route oral; details: in vivo, BLD = below limit of detection; outline: as §4
[9] = Clearance in rat at 1 mg/kg, iv; format: ADME, organism-based; parameters: dose 1 mg/kg, route intravenous; details: in vivo; outline: as §2
[10] = system: Rattus norvegicus; assay: (§6) AUC in rat at 10 mg/kg, po; format: ADME, organism-based, Plasma; parameters: dose 10 mg/kg, route oral; details: in vivo, BLD = below limit of detection; outline: as §4
[11] = target: Long-chain fatty acid transport protein 1 (Mus musculus) (UniProt Q60714); assay: Inhibition of mouse recombinant FATP1 acyl-coA synthetase activity using [14C]oleic acid as substrate at 10 uM
Outline: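 Same radiometric acyl-CoA synthetase assay with 10 μM [1-¹⁴C] oleic acid, 0.5 mM ATP, 0.5 mM CoA, 5 mM MgCl₂ in Tris-HCl pH 7.4 buffer with Triton X-100 and DTT; test compound at 10 μM, read-out as percent inhibition of ACS activity.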

[12] = Oral bioavailability in rat at 10 mg/kg; format: ADME, organism-based; details: in vivo; outline: as §4
[13] = as §1; format: ADME, organism-based; parameters: dose 1 mg/kg, route intravenous; details: in vivo; outline: as §2
[14] = as §3; format: ADME, organism-based; parameters: dose 10 mg/kg, route oral; details: in vivo; outline: as §4
[15] = as §5; format: ADME, organism-based; parameters: dose 10 mg/kg, route oral; details: in vivo; outline: as §4
[16] = as §6; format: ADME, organism-based, Plasma; parameters: dose 10 mg/kg, route oral; details: plasma; outline: as §4
[17] = system: Mus musculus; assay: Drug metabolism in iv dosed mouse assessed as 2-(4-ethyl-5-((phenylamino)methyl)-4H-1,2,4-triazol-3-ylthio)-N-(4-(1-hydroxypropyl)phenyl)acetamide formation after 5 mins by LC/MS/MS analysis; format: ADME, organism-based; details: in vivo
Outline: (§7)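 Compound dosed intravenously to mouse; blood sampled at 5 min and metabolites identified by LC–MS/MS analysis.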

[18] = system: Mus musculus; assay: Drug metabolism in iv dosed mouse assessed as 2-(4-ethyl-5-((phenylamino)methyl)-4H-1,2,4-triazol-3-ylthio)acetic acid formation after 5 mins by LC/MS/MS analysis; format: ADME, organism-based; details: in vivo; outline: as §7

Sequence of Long-chain fatty acid transport protein 1 (Homo sapiens, UniProt Q6PCB7) (Q6PCB7 whole entry): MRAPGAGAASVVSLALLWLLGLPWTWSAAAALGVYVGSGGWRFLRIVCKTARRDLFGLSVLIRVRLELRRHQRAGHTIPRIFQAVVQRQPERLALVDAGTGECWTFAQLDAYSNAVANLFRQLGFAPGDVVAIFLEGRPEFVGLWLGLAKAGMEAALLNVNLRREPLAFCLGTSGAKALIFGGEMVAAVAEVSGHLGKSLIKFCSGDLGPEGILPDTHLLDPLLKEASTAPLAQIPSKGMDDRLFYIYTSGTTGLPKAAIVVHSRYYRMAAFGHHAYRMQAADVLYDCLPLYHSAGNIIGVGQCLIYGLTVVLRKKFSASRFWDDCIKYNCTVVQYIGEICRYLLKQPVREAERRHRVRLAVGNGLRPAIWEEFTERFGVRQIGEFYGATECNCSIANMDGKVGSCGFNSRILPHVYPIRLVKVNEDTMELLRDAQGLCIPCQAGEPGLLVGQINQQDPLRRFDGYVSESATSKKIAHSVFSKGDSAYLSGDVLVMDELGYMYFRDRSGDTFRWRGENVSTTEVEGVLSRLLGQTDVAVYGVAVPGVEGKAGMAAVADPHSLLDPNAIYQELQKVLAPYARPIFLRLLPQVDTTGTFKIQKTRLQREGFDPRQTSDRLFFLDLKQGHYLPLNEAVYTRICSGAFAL
Sequence of Long-chain fatty acid transport protein 1 (Mus musculus, UniProt Q60714) (Q60714 whole entry): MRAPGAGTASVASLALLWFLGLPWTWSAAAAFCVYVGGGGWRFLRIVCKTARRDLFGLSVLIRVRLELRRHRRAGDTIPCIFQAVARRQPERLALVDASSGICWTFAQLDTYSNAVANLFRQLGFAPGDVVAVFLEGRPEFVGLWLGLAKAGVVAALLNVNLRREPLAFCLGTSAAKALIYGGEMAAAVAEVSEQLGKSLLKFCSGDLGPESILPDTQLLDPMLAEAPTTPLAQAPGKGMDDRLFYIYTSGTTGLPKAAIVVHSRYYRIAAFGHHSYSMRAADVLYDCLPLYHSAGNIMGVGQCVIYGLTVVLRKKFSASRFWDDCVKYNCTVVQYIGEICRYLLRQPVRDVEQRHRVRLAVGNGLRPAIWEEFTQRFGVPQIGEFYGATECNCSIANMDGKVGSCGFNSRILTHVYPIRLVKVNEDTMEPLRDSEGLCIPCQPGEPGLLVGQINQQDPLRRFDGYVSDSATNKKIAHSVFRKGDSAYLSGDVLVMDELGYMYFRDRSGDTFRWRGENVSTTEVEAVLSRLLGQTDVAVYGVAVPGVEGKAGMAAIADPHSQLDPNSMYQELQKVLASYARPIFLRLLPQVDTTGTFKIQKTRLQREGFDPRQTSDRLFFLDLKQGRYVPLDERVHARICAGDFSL
Sequence of Long-chain fatty acid transport protein 1 (Mus musculus) (Q60714 whole entry, looked up): as the sequence (Q60714 whole entry) above

Compound | IC50 [1] | IC50 [2] | other results
CCn1nnc(-c2ccc(NC(=O)CSc3nnc(CNc4ccccc4)n3CC)cc2)n1 | > 1 µM | > 10 µM | –
CCOC(=O)c1ccc2c(c1)CCN2C(=O)CSc1nnc(CNc2ccccc2)n1CC | > 1 µM | > 10 µM | –
CCn1c(CNc2ccccc2)nnc1SCC(=O)Nc1ccc(S(C)(=O)=O)cc1 | > 1 µM | > 10 µM | –
CCn1c(CNc2ccccc2)nnc1SCc1nc2ccc(Cl)cc2o1 | > 1 µM | 5.4 µM | –
CCn1c(CNc2ccccc2)nnc1SCC(=O)Nc1ccc(C(C)=O)cc1 | > 1 µM | – | inhibition [11]: 63%
CCc1ccc2oc(CSc3nnc(CNc4ccccc4)n3CC)nc2c1 | > 1 µM | 1.8 µM | –
CCNC(=O)c1ccc(NC(=O)CSc2nnc(CNc3ccccc3)n2CC)cc1 | > 1 µM | > 10 µM | –
CCn1c(CNc2ccccc2)nnc1SCC(=O)Nc1ccc(C(=O)c2ccccc2)cc1 | > 1 µM | > 10 µM | –
CCC(O)c1ccc2oc(CSc3nnc(CNc4ccccc4)n3CC)nc2c1 (stereo not drawn) | > 1 µM | 3.7 µM | remaining at 2 h [3]: 80%
CCn1c(CNc2ccccc2)nnc1SCC(=O)Nc1ccc(C(=O)N(C)C)cc1 | > 1 µM | > 10 µM | –
CCn1c(CNc2ccccc2)nnc1SCc1nc2cc(F)ccc2o1 | > 1 µM | 7.8 µM | –
CCn1c(CNc2ccccc2)nnc1SCc1nc2cc(C)ccc2o1 | > 1 µM | > 10 µM | –
CCC(=O)c1ccc(N(CC)C(=O)CSc2nnc(CNc3ccccc3)n2CC)cc1 | > 1 µM | > 10 µM | –
CCn1c(CNc2ccccc2)nnc1SCC(=O)Nc1ccc(C(=O)NC)cc1 | > 1 µM | > 10 µM | –
CCOC(=O)c1cccc(NC(=O)CSc2nnc(CNc3ccccc3)n2CC)c1 | > 1 µM | 2.9 µM | –
CCn1c(CNc2ccccc2)nnc1SCC(=O)Nc1ccc(C#N)cc1 | > 1 µM | 5.1 µM | –
CCn1c(CNc2ccccc2)nnc1SCC(=O)Nc1ccc(Cl)cc1 | > 1 µM | > 10 µM | –
CCn1c(CNc2ccccc2)nnc1SCc1nc2cc(OC)ccc2o1 | > 1 µM | 2.7 µM | –
CCn1c(CNc2ccccc2)nnc1SCC(=O)Nc1ccccc1 | > 1 µM | > 10 µM | –

The next lines start with results.

IC50 [1] | IC50 [2] | Compound | other results
0.23 µM | 1.1 µM | CCCC(=O)c1ccc(NC(=O)CSc2nnc(CNc3ccccc3)n2CC)cc1 | –
> 1 µM | > 10 µM | CC/C(=N/OC)c1ccc2oc(CSc3nnc(CNc4ccccc4)n3CC)nc2c1 | –
> 1 µM | 2.9 µM | CCOC(=O)c1ccc2c(c1)CCCN2C(=O)CSc1nnc(CNc2ccccc2)n1CC | –
> 1 µM | > 10 µM | CCn1c(CNc2ccccc2)nnc1SCC(=O)Nc1ccc(C(=O)O)cc1 | –
0.33 µM | 1.1 µM | CCOC(=O)c1ccc(NC(=O)CSc2nnc(CNc3ccccc3)n2CC)cc1 | –
> 1 µM | 2.3 µM | CCn1c(CNc2ccccc2)nnc1SCc1nc2cc(Cl)ccc2o1 | remaining at 2 h [3]: 92%
> 1 µM | > 10 µM | CCn1c(CNc2ccccc2)nnc1SCC(=O)Nc1ccc(OC)cc1 | –
> 1 µM | > 10 µM | CCn1c(CNc2ccccc2)nnc1SCc1nc2ccccc2o1 | –
> 1 µM | > 10 µM | CCn1c(CNc2ccccc2)nnc1SCC(=O)Nc1ccc(C(=O)OC(C)(C)C)cc1 | –
0.19 µM | 0.36 µM | CCC(=O)c1ccc2oc(CSc3nnc(CNc4ccccc4)n3CC)nc2c1 | t1/2 [4]: BLD; remaining at 2 h [3]: 8.9%; Vd [5]: 2.69 L/kg; Tmax [6]: BLD; Drug metabolism [7]: Active; Cmax [8]: BLD; clearance [9]: 378 mL/min/kg; AUC [10]: BLD
0.4 µM | 1.5 µM | CCC(=O)c1ccc(NC(=O)CSc2nnc(CNc3ccccc3)n2CC)cn1 | –
1.67 µM | 11.9 µM | CCC(=O)c1ccc2oc(CS(=O)(=O)c3nnc(CNc4ccccc4)n3CC)nc2c1 | remaining at 2 h [3]: 44%
0.68 µM | 0.84 µM | CCOC(=O)c1ccc2oc(CSc3nnc(CNc4ccccc4)n3CC)nc2c1 | remaining at 2 h [3]: 0%
0.36 µM | 0.36 µM | CCn1c(CNc2ccccc2)nnc1SCc1nc2cc(C(F)(F)F)ccc2o1 | bioavailability [12]: 9.2%; half-life [13]: 73.8 min; Vd [5]: 1.86 L/kg; Tmax [14]: 19.8 min; Cmax [15]: 220 ng/mL; clearance [9]: 56 mL/min/kg; AUC [16]: 280 ng·h/mL
7.6 µM | > 10 µM | CCOC(=O)c1ccc(NC(=O)CSc2nnc(CSCc3ccccc3)n2CC)cc1 | –
0.26 µM | 0.2 µM | CC/C(=N/O)c1ccc2oc(CSc3nnc(CNc4ccccc4)n3CC)nc2c1 | remaining at 2 h [3]: 100%
0.54 µM | – | CCn1c(CNc2ccccc2)nnc1SCC(=O)Nc1ccc(C(=O)OC)cc1 | inhibition [11]: 56%
0.4 µM | 1 µM | CCC(=O)c1ccc(NC(=O)CSc2nnc(CNc3ccccc3)n2CC)cc1 | Drug metabolism [17]: Active; remaining at 2 h [3]: 28%; Drug metabolism [18]: Active
0.58 µM | 2 µM | CCC(=O)c1ccc(N(C)C(=O)CSc2nnc(CNc3ccccc3)n2CC)cc1 | remaining at 2 h [3]: 1.9%
0.6 µM | 0.52 µM | CCn1c(CNc2ccccc2)nnc1SCc1nc2cc(C(=O)C(C)C)ccc2o1 | remaining at 2 h [3]: 42%
0.9 µM | 1.2 µM | CCC(=O)c1ccc2nc(CSc3nnc(CNc4ccccc4)n3CC)oc2c1 | remaining at 2 h [3]: 35%
6.6 µM | > 10 µM | C=CCn1c(CNc2ccccc2)nnc1SCC(=O)Nc1ccc(OC)cc1 | –
0.1 µM | 0.091 µM | CCn1c(CNc2ccccc2)nnc1SCc1nc2cc(OC(F)(F)F)ccc2o1 | bioavailability [12]: 5.4%; half-life [13]: 61.2 min; remaining at 2 h [3]: 100%; Vd [5]: 1.73 L/kg; Tmax [14]: 19.8 min; Cmax [15]: 190 ng/mL; clearance [9]: 52 mL/min/kg; AUC [16]: 200 ng·h/mL
